Laboratory results: ChEMBL document CHEMBL3352772, “2-Pyridyl thiazoles as novel anti-Trypanosoma cruzi agents: structural design, synthesis and pharmacological evaluation” (Eur J Med Chem, 2014)

What was measured:
[1] = test system: HepG2; assay: Cytotoxicity against human HepG2 cells after 48 hrs by; assay type: cell-based; settings: HepG2, 48 h
How it was run: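 HepG2 cells in supplemented Eagle's MEM, 3000 cells/well, plated onto predispensed compounds. Incubated 48 h at 37 °C, 80% humidity, 5% CO2. Viability read by CellTiter-Glo luminescence.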

[2] = target: Cruzipain (Trypanosoma cruzi) (UniProt P25779); assay: Inhibition of recombinant Trypanosoma cruzi cruzain using Z-Phe-Argaminomethylcoumarin as fluorogenic substrate preincubated at 100 uM for 10 mins before substrate addition by fluorimetry
How it was run: (§1)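 Recombinant cruzain at 0.5 nM in 0.1 M sodium acetate pH 5.5 with 5 mM DTT and 0.01% Triton X-100. Compound pre-incubated with enzyme 10 min at a single screening concentration. […] Fluorescence followed 5 min at ex 340/em 440 nm. Activity relative to DMSO control; at least two independent experiments in triplicate.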

[3] = test system: Trypanosoma cruzi; assay: Antitrypanosomal activity against trypomastigote forms of Trypanosoma cruzi Y infected in LLC-MK2 cells assessed as reduction in viable parasites after 24 hrs by Neubauer chamber counting method; assay type: functional, organism-based; settings: LLC-MK2, 24 h
How it was run: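 Bloodstream trypomastigotes (Y strain) taken from supernatants of infected LLC-MK2 cells kept in RPMI-1640 with 10% FBS and gentamycin at 37 °C, 5% CO2. Plated at 4×10^5 cells/well with five concentrations of inhibitor in DMSO. Incubated 24 h at 37 °C, 5% CO2. Motile parasites counted in a Neubauer chamber. % inhibition taken against untreated cultures; IC50 from non-linear regression.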

[4] = test system: Trypanosoma cruzi; assay: Trypanocidal activity against epimastigote forms of Trypanosoma cruzi Y assessed as reduction in viable parasites after 11 days by Neubauer chamber counting method; assay type: functional, organism-based; settings: 264 h
How it was run: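 Y-strain epimastigotes grown at 26 °C in LIT medium with 10% FBS, hemin, R9 and gentamycin. Seeded at 10^6 cells/well and exposed in triplicate to 1.23, 3.70, 11.11, 33.33 and 100 µg/mL inhibitor in DMSO. Incubated 11 days at 26 °C. Viable parasites counted in a Neubauer chamber against untreated culture. IC50 from non-linear regression; experiment run in duplicate.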

[5] = target: Cruzipain (Trypanosoma cruzi) (UniProt P25779); assay: Inhibition of recombinant Trypanosoma cruzi cruzain using Z-Phe-Argaminomethylcoumarin as fluorogenic substrate preincubated at 75 uM for 10 mins before substrate addition by fluorimetry; how it was run: as §1
[6] = target: Cruzipain (Trypanosoma cruzi, UniProt P25779); assay: Inhibition of recombinant Trypanosoma cruzi cruzain using Z-Phe-Argaminomethylcoumarin as fluorogenic substrate preincubated for 10 mins before substrate addition by fluorimetry
How it was run: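 IC50 against recombinant cruzain (0.5 nM) in 0.1 M sodium acetate pH 5.5, 5 mM DTT, 0.01% Triton X-100. At least seven inhibitor concentrations, each pre-incubated 10 min with enzyme. Z-FR-AMC at 2.5 µM, fluorescence ex 340/em 440 nm followed 5 min. Two independent experiments in triplicate, normalized to DMSO control.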

[7] = target: Cruzipain (Trypanosoma cruzi) (UniProt P25779); assay: Inhibition of recombinant Trypanosoma cruzi cruzain using Z-Phe-Argaminomethylcoumarin as fluorogenic substrate preincubated at 50 uM for 10 mins before substrate addition by fluorimetry; how it was run: as §1

Cruzipain (Trypanosoma cruzi), sequence (P25779 123-467 limits assumed): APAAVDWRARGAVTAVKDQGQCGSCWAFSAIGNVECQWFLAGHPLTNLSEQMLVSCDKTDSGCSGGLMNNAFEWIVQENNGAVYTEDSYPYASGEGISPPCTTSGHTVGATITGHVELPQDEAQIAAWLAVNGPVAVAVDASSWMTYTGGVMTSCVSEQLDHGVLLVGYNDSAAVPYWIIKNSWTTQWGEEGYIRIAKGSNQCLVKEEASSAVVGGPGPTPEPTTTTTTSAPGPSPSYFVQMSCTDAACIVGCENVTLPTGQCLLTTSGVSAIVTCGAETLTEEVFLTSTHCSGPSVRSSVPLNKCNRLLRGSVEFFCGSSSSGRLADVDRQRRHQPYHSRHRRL
Cruzipain, sequence (P25779 whole entry): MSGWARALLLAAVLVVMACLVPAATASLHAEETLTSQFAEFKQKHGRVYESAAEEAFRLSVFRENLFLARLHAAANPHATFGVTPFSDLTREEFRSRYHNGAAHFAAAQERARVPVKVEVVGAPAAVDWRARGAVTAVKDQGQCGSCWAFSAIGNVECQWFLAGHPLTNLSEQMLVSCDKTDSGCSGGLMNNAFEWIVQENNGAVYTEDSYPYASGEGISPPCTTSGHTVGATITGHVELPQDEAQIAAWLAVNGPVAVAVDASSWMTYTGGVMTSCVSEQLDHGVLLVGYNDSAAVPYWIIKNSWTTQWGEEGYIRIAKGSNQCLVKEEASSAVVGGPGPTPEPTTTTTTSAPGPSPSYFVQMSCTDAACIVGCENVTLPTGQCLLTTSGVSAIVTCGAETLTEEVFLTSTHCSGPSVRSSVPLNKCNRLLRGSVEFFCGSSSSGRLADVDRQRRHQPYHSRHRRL

SMILES	IC50 [1] [µM]	inhibition [2] [%]	IC50 [3] [µM]	IC50 [4] [µM]	inhibition [5] [%]	IC50 [6] [µM]	inhibition [7] [%]
C/C(=N/Nc1nc(-c2ccc(Cl)cc2)cs1)c1ccccn1	100	-3	2.1	2.5	–	–	–
N/C(S)=N/N=C/c1ccccn1	–	1	17.3	120	–	–	–
C/C(=N\Nc1nc(-c2ccc([N+](=O)[O-])cc2)cs1)c1ccccn1	100	–	36.7	5.2	11	–	–
COc1ccc(-c2csc(N/N=C(\C)c3ccccn3)n2)cc1	100	95	2.1	14.7	–	0.04	–
O=[N+]([O-])c1cccc(-c2csc(N/N=C/c3ccccn3)n2)c1	100	85	74.2	2.5	–	1.3	–
C/C(=N\Nc1nc(-c2ccc(Br)cc2)c(C)s1)c1ccccn1	85.1	27	2.3	2.3	–	–	–
C/C(=N\Nc1nc(-c2ccc(C)cc2)cs1)c1ccccn1	100	90	1.7	2.5	–	0.4	–
O=[N+]([O-])c1ccc(-c2csc(N/N=C/c3ccccn3)n2)cc1	100	12	153	4.4	–	–	–
Cc1sc(N/N=C/c2ccccn2)nc1-c1ccc(Br)cc1	100	10	2.6	18.3	–	–	–
Fc1ccc(-c2csc(N/N=C/c3ccccn3)n2)cc1	18.2	–	72.7	3.5	–	–	22
C/C(=N\Nc1nc(-c2ccc(Cl)cc2Cl)cs1)c1ccccn1	100	81	1.9	14.9	–	4.8	–
Clc1ccc(-c2csc(N/N=C/c3ccccn3)n2)c(Cl)c1	100	–	1.2	4.8	0	–	–
C/C(=N\NC(N)=S)c1ccccn1	–	5	2.8	4.5	–	–	–
C/C(=N\Nc1nc(-c2ccc(Br)cc2)cs1)c1ccccn1	100	-8	2.1	2.1	–	–	–
C/C(=N\Nc1nc(-c2ccc3ccccc3c2)cs1)c1ccccn1	100	94	2	4.1	–	0.01	–
Clc1ccc(-c2csc(N/N=C/c3ccccn3)n2)cc1	100	–	3.8	3.8	-1	–	–
Clc1ccc(-c2csc(N/N=C/c3ccccn3)n2)cc1Cl	100	21	1.2	4	–	–	–
Brc1ccc(-c2csc(N/N=C/c3ccccn3)n2)cc1	100	86	2.2	2.2	–	9.5	–
C/C(=N\Nc1nc(-c2ccc(Cl)c(Cl)c2)cs1)c1ccccn1	100	89	3.1	5	–	0.4	–
Cc1ccc(-c2csc(N/N=C/c3ccccn3)n2)cc1	100	23	16.8	3.8	–	–	–
COc1ccc(-c2csc(N/N=C/c3ccccn3)n2)cc1	100	–	4.8	5.6	20	–	–
C/C(=N\Nc1nc(-c2ccccc2)cs1)c1ccccn1	91.2	93	1.1	2.7	–	1.3	–
C(=N\Nc1nc(-c2ccccc2)cs1)/c1ccccn1	100	–	5.4	8.3	9	–	–
C/C(=N\Nc1nc(-c2ccc(F)cc2)cs1)c1ccccn1	91.2	89	3.8	2.8	–	0.3	–
C(=N\Nc1nc(-c2ccc3ccccc3c2)cs1)/c1ccccn1	100	3	2.1	8.3	–	–	–
C/C(=N\Nc1nc(-c2cccc([N+](=O)[O-])c2)cs1)c1ccccn1	100	–	3.9	2.4	10	–	–
